Activity calls are given as the source filed them. The rule behind the calls is not given here.
How the values were obtained:
RAW264.7 [1] = experiment: Inhibition of LPS-induced nitric oxide production in mouse RAW264.7 cells after 20 hrs by Griess reaction; format: functional, cell-based; settings: for IC50: RAW264.7, 20 h
Outline: (§1)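 RAW 264.7 cells plated at 5 × 10⁵ cells/mL, grown 24 h, then given LPS (1 µg/mL) plus compound (DMSO vehicle, final ≤0.1%) for 20 h. Supernatant nitrite measured with Griess reagent (1% sulfanilamide in 5% H₃PO₄, 0.1% N-(1-naphthyl)ethylenediamine) at 540 nm against a NaNO₂ standard curve. %inhibition = [1 − sample NO/vehicle-control NO] × 100. IC50 by nonlinear regression.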

RAW264.7 [2] = experiment: Inhibition of LPS-induced nitric oxide production in mouse RAW264.7 cells at 20 uM after 20 hrs by Griess reaction; format: functional; settings: RAW264.7, 20 h; outline: as §1
RAW264.7 [3] = experiment: Cytotoxicity against mouse RAW264.7 cells assessed as cell viability upto 15 uM after 24 hrs by MTT assay; format: cell-based; settings: raw264.7, 24 h
Outline: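 RAW 264.7 macrophages exposed to compound for 24 h, and viability then read by MTT assay.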

RAW264.7 [4] = experiment: Inhibition of LPS-induced iNOS protein expression in mouse RAW264.7 cells at 15 uM after 16 hrs by Western blot; format: functional, cell-based
Outline: (§2)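 RAW 264.7 cells stimulated with LPS (1 µg/mL) with or without several compound concentrations. Total RNA collected at 4 h and analysed for iNOS mRNA by RT-PCR. Protein collected at 16 h and analysed for iNOS by western blot, with β-actin as reference.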

RAW264.7 [5] = experiment: Inhibition of LPS-induced iNOS mRNA expression in mouse RAW264.7 cells at 15 uM after 4 hrs by RT-PCR; format: functional, cell-based; outline: as §2
RAW264.7 [6] = experiment: Inhibition of LPS-induced iNOS mRNA expression in mouse RAW264.7 cells after 4 hrs by RT-PCR; format: functional, cell-based; outline: as §2
RAW264.7 [7] = experiment: Inhibition of LPS-induced iNOS protein expression in mouse RAW264.7 cells after 16 hrs by Western blot; format: functional, cell-based; outline: as §2

| SMILES | IC50 (RAW264.7 [1]) | inhibition at 20 µM (RAW264.7 [2]) | further results |
| --- | --- | --- | --- |
| CCCNC(=O)c1cc(-n2cc(-c3cc(F)cc(F)c3)nn2)ccc1O | > 20 µM | 0% |  |
| CCCNC(=O)c1cc(-n2cc(-c3cccc(Cl)c3)nn2)ccc1O | > 20 µM | 33.8% |  |
| CCCCCc1ccc(-c2cn(-c3ccc(C(=O)N4CCCCC4)c(O)c3)nn2)cc1 | > 20 µM | 0% |  |
| CCCCCc1ccc(-c2cn(-c3ccc(C(=O)NCCC)c(O)c3)nn2)cc1 | > 20 µM | 0% |  |
| O=C(c1ccc(-n2cc(-c3ccccc3)nn2)cc1O)N1CCCCC1 | > 20 µM | 0% |  |
| O=C(c1ccc(-n2cc(-c3cccc(Cl)c3)nn2)cc1O)N1CCCCC1 | > 20 µM | 0% |  |
| CC(C)CCc1cn(-c2ccc(C(=O)N3CCCCC3)c(O)c2)nn1 | > 20 µM | 1.9% |  |
| CCCNC(=O)c1cc(-n2cc(-c3cc(C(F)(F)F)cc(C(F)(F)F)c3)nn2)ccc1O | > 20 µM | 1.8% |  |
| CCCCCCc1cn(-c2ccc(C(=O)NCCC)c(O)c2)nn1 | > 20 µM | 11% |  |
| O=C(c1ccc(-n2cc(-c3cc(F)cc(F)c3)nn2)cc1O)N1CCCCC1 | > 20 µM | 0% |  |
| CCCNC(=O)c1cc(-n2cc(-c3ccccc3)nn2)ccc1O | > 20 µM | 28.6% |  |
| O=C(c1cc(-n2cc(-c3ccccc3)nn2)ccc1O)N1CCCCC1 | > 20 µM | 11.8% |  |
| CCCCCc1ccc(-c2cn(-c3ccc(O)c(C(=O)N4CCCCC4)c3)nn2)cc1 | > 20 µM | 18.4% |  |
| CCCNC(=O)c1cc(-n2cc(CCC(C)C)nn2)ccc1O | > 20 µM | 22.6% |  |
| CCCNC(=O)c1ccc(-n2cc(-c3cc(C(F)(F)F)cc(C(F)(F)F)c3)nn2)cc1O | > 20 µM | 0% |  |
| CCCCCCc1cn(-c2ccc(C(=O)N3CCCCC3)c(O)c2)nn1 | > 20 µM | 8.3% |  |

Second part, led by results:

| IC50 (RAW264.7 [1]) | SMILES | inhibition at 20 µM (RAW264.7 [2]) | further results |
| --- | --- | --- | --- |
| > 20 µM | CCCNC(=O)c1ccc(-n2cc(-c3cccc(Cl)c3)nn2)cc1O | 0% |  |
| > 20 µM | O=C(c1cc(-n2cc(-c3cccc(Cl)c3)nn2)ccc1O)N1CCCCC1 | 35.4% |  |
| > 20 µM | CCCNC(=O)c1ccc(-n2cc(-c3ccccc3)nn2)cc1O | 1.1% |  |
| > 20 µM | CCCCCCc1cn(-c2ccc(O)c(C(=O)N3CCCCC3)c2)nn1 | 4.2% |  |
| > 20 µM | O=C(c1cc(-n2cc(-c3cc(F)cc(F)c3)nn2)ccc1O)N1CCCCC1 | 9.1% |  |
| > 20 µM | CCCNC(=O)c1ccc(-n2cc(-c3cc(F)cc(F)c3)nn2)cc1O | 0% |  |
| > 20 µM | CC(C)CCc1cn(-c2ccc(O)c(C(=O)N3CCCCC3)c2)nn1 | 0.9% |  |
| > 20 µM | CCCCCc1ccc(-c2cn(-c3ccc(O)c(C(=O)NCCC)c3)nn2)cc1 | 0% |  |
| > 20 µM | O=C(c1ccc(-n2cc(-c3cc(C(F)(F)F)cc(C(F)(F)F)c3)nn2)cc1O)N1CCCCC1 | 0% |  |
| > 20 µM | CCCNC(=O)c1ccc(-n2cc(CCC(C)C)nn2)cc1O | 7.3% |  |
| 12.8 µM | O=C(c1cc(-n2cc(-c3cc(C(F)(F)F)cc(C(F)(F)F)c3)nn2)ccc1O)N1CCCCC1 | 94.1% | Activity (RAW264.7 [3]): Non-toxic; Activity (RAW264.7 [1]): Dose-dependent effect; inhibition (RAW264.7 [4]): Active; inhibition (RAW264.7 [5]): Active; inhibition (RAW264.7 [6]): Dose-dependent effect; inhibition (RAW264.7 [7]): Dose-dependent effect |
| 19.7 µM | CCCCCCc1cn(-c2ccc(O)c(C(=O)NCCC)c2)nn1 | 57.9% |  |
| 19.9 µM | CNC(=N)NCCC[C@H](N)C(=O)O [TILARGININE] |  |  |

Reference: ChEMBL document CHEMBL1759885, “Syntheses of 1,2,3-triazolyl salicylamides with inhibitory activity on lipopolysaccharide-induced nitric oxide production” (Bioorg Med Chem Lett, 2011)
